Source: ChEMBL document CHEMBL1145117, “Structures and cytotoxic properties of trichoverroids and their macrolide analogues produced by saltwater culture of Myrothecium verrucaria” (J Med Chem, 2003)

What was measured:
M14 = assay: In vitro antitumor activity against melanoma M14 tumor cell lines; type: functional, cell-based, Homo sapiens; conditions: m14
HL-60 = assay: In vitro antitumor activity against leukemia HL-60(TB) tumor cell lines; type: functional, cell-based, Homo sapiens; conditions: hl-60
RXF 393 = assay: In vitro antitumor activity against renal RXF 393 tumor cell lines; type: functional, cell-based, Homo sapiens; conditions: rxf 393
CCRF-CEM = assay: In vitro antitumor activity against leukemia CCRF-CEM tumor cell lines; type: functional, cell-based, Homo sapiens; conditions: ccrf-cem
A549 = assay: In vitro antitumor activity against NSCL A549/ATCC tumor cell lines; type: functional, cell-based, Homo sapiens; conditions: a549
SK-MEL-2 = assay: In vitro antitumor activity against melanoma SK-MEL-2 tumor cell lines; type: functional, cell-based, Homo sapiens; conditions: sk-mel-2
786-0 = assay: In vitro antitumor activity against renal 786-0 tumor cell lines; type: functional, cell-based, Homo sapiens
A498 = assay: In vitro antitumor activity against renal A498 tumor cell lines; type: functional, cell-based, Homo sapiens; conditions: a498
UACC-62 = assay: In vitro antitumor activity against melanoma UACC-62 tumor cell lines; type: functional, cell-based, Homo sapiens; conditions: uacc-62
NCI-H522 = assay: In vitro antitumor activity against NSCL NCI-H522 tumor cell lines; type: functional, cell-based, Homo sapiens; conditions: nci-h522
NCI-H226 = assay: In vitro antitumor activity against NSCL NCI-H226 tumor cell lines; type: functional, cell-based, Homo sapiens; conditions: nci-h226
HCT-116 = assay: In vitro antitumor activity against colon HCT116 tumor cell lines; type: functional, cell-based, Homo sapiens; conditions: hct-116
MOLT-4 = assay: In vitro antitumor activity against leukemia MOLT-4 tumor cell lines; type: functional, cell-based, Homo sapiens; conditions: molt-4
MDA-MB-435 = assay: In vitro antitumor activity against breast MDA-MB-435 tumor cell lines; type: functional, cell-based, Homo sapiens; conditions: mda-mb-435
COLO 205 = assay: In vitro antitumor activity against colon COLO 205 tumor cell lines; type: functional, cell-based, Homo sapiens; conditions: colo 205
MDA-N = assay: In vitro antitumor activity against breast MDA-N tumor cell lines; type: functional, cell-based, Homo sapiens; conditions: mda-n
Homo sapiens = organism: Homo sapiens; assay: Concentration giving 500 zone units against H116 colon tumor cell lines; type: functional
Procedure, shortened: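 Disk diffusion soft agar colony formation assay on human H116 colon tumor cells. Each sample was applied to a disk as 15 µL, and activity was read as zone units. The value is the sample concentration that gave 500 zone units.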

MCF7 = assay: In vitro antitumor activity against breast MCF-7 tumor cell lines; type: functional, cell-based, Homo sapiens; conditions: mcf7
HCT-15 = assay: In vitro antitumor activity against colon HCT-15 tumor cell lines; type: functional, cell-based, Homo sapiens; conditions: hct-15

Row | Structure (SMILES) | IC50 (M14) [nM] | IC50 (HL-60) [nM] | IC50 (RXF 393) [nM] | IC50 (CCRF-CEM) [nM] | IC50 (A549) [nM] | IC50 (SK-MEL-2) [nM] | IC50 (786-0) [nM] | IC50 (A498) [nM] | IC50 (UACC-62) [nM] | IC50 (NCI-H522) [nM] | IC50 (NCI-H226) [nM] | IC50 (HCT-116) [nM] | IC50 (MOLT-4) [nM] | IC50 (MDA-MB-435) [nM] | IC50 (COLO 205) [nM] | IC50 (MDA-N) [nM] | Concentration (Homo sapiens) [µg/mL] | IC50 (MCF7) [nM] | IC50 (HCT-15) [nM]
1 | CC1=C[C@H]2OC3C[C@@H](OC(=O)/C=C\C=C\[C@H](O)[C@@H](C)O)[C@](C)([C@@]2(COC(=O)/C=C(\C)CCO)CC1)[C@]31CO1 [TRICHOVERRIN B] | 7100 | > 10000 | > 10000 | > 10000 | 6210 | 8910 | > 10000 | 8160 | > 10000 | 904 | 6930 | > 10000 | > 10000 | 5490 | 4020 | > 10000 | 175 | > 10000 | > 10000
2 | CC1=C[C@H]2O[C@@H]3[C@H](O)[C@H]4OC(=O)/C=C\C=C\[C@@H]5O[C@H](C/C(C)=C/C(=O)OC[C@@]2(CC1)[C@]4(C)[C@]31CO1)O[C@H]5C [RORIDIN M] | 75 | > 10000 | 2180 | > 10000 | > 10000 | 260 | > 10000 | 583 | 409 | 26 | 157 | 75 | > 10000 | 137 |  | 83 | 41 | > 10000 | 483
3 | CC1=C[C@H]2O[C@@H]3[C@H](O)[C@H]4OC(=O)/C=C\C=C\[C@H]([C@H](C)O)OCC/C(C)=C/C(=O)OC[C@@]2(CC1)[C@]4(C)[C@]31CO1 [RORIDIN L] | 24 | > 10000 | > 10000 | > 10000 | > 10000 | 24 |  | 19 | 18 | 21 | 91 | > 10000 | > 10000 | 20 | 13 | 21 | 1.3 | > 10000 | > 10000
4 | CC1=C[C@H]2O[C@@H]3C[C@H]4OC(=O)/C=C\C=C\[C@H]([C@H](C)O)OCC/C(C)=C/C(=O)OC[C@@]2(CC1)[C@]4(C)[C@]31CO1 |  |  |  |  |  |  |  |  |  |  |  |  |  |  |  |  | 8.6 |  | 
5 | CC(=O)OC(C)[C@@H](O)/C=C/C=C\C(=O)O[C@@H]1CC2O[C@@H]3C=C(C)CC[C@]3(COC(=O)/C=C(\C)CCO)[C@]1(C)[C@]21CO1 (stereo partly drawn) [13`-ACETYLTRICHOVERRIN B] | 9000 | > 10000 | > 10000 | > 10000 | 9770 | > 10000 | > 10000 | 2380 | 9560 | 1210 | 4870 | > 10000 | > 10000 | 2260 | 612 | 5080 | 31 | > 10000 | > 10000
6 | CC1=C[C@H]2O[C@@H]3[C@H](O)[C@H]4OC(=O)/C=C\C=C\[C@H]([C@@H](C)O)OCC/C(C)=C/C(=O)OC[C@@]2(CC1)[C@]4(C)[C@]31CO1 | < 1 | 10 | 57 | > 10000 |  | > 10000 | 59 | 9 | 9 | > 10000 | 7 | < 1 | > 10000 | 4 | > 10000 |  | 0.14 | > 10000 | > 10000
7 | CC1=C[C@H]2O[C@@H]3C[C@H]4OC(=O)/C=C\C=C\[C@H]([C@H](C)O)OCC[C@@H](C)[C@H](O)C(=O)OC[C@@]2(CC1)[C@]4(C)[C@]31CO1 [(6'R,13'S) ISORORIDIN A] | 10 | > 10000 | 10 | > 10000 | > 10000 | > 10000 | > 10000 | 6 | 2 | 95 |  | > 10000 | > 10000 | 31 | 8 | 8 | 0.9 | > 10000 | > 10000
8 | CC1=C[C@H]2O[C@@H]3C[C@H]4OC(=O)/C=C\C=C\C(=O)OCC[C@@H](C)[C@H](O)C(=O)OC[C@@]2(CC1)[C@]4(C)[C@]31CO1 [VERRUCARIN A] | < 1 | > 10000 | > 10000 | > 10000 | > 10000 | 8 |  | 3 | 5 | < 1 | 4 | > 10000 | > 10000 | 4 | < 1 | 82 | 0.78 | 1200 | 8100
9 | CC1=C[C@H]2O[C@@H]3C[C@H]4OC(=O)/C=C\C=C\[C@H]([C@@H](C)O)OCC[C@@H](C)[C@H](O)C(=O)OC[C@@]2(CC1)[C@]4(C)[C@]31CO1 [RORIDIN A] | < 1 | > 10000 | 2 | > 10000 | > 10000 | 3 | 40 | 316 | 5 | < 1 | 3 | > 10000 | > 10000 | 6 | 3 | 3 | 0.78 | > 10000 | > 10000
10 | CC1=C[C@H]2O[C@@H]3[C@H](O)[C@H]4OC(=O)/C=C\C=C\C(=O)OCC/C(C)=C/C(=O)OC[C@@]2(CC1)[C@]4(C)[C@]31CO1 [VERRUCARRIN M] | 8 | > 10000 | 84 | > 10000 |  | 37 | > 10000 | 53 | 57 | < 1 | 33 |  | > 10000 | 14 | 7 | 14 | 30 | > 10000 | 73
11 | CC1=C[C@H]2OC3C[C@@H](OC(=O)/C=C\C=C\[C@H](O)[C@H](C)O)[C@](C)([C@@]2(COC(=O)/C=C(\C)CCO)CC1)[C@]31CO1 [TRICHOVERRIN A] | 7870 | > 10000 | > 10000 | > 10000 | 5440 | 7540 | > 10000 | 6960 | > 10000 | 936 | 8410 | > 10000 | > 10000 | 2700 | 1310 | 7780 | 163 | > 10000 | > 10000
